Tested on: MS2 coat protein
Assay: apparent Kd, MS2 coat protein; higher = weaker binding; RNA-MaP array; FMN 200 µM where present
Procedure, shortened: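 Designs on Illumina sequencing-chip clusters, transcribed by stalled E. coli RNA polymerase, were exposed to SNAP-549-labelled MS2 coat protein in doubling steps from 0.7 or 1.5 nM up to 3 µM, without and then with constant ligand. The buffer held 100 mM Tris-HCl pH 7.5, 80 mM KCl, 4 mM MgCl2, BSA, DTT, yeast tRNA and Tween-20. Apparent Kd values are medians of filtered per-cluster binding-curve fits to green signal normalised to red-channel RNA signal and control-cluster median Fmax.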

[1] = ligand present: flavin mononucleotide, designed as: ON switch for flavin mononucleotide
[2] = designed as: ON switch for flavin mononucleotide, no ligand
[3] = designed as: OFF switch for flavin mononucleotide, no ligand
[4] = ligand present: flavin mononucleotide, designed as: OFF switch for flavin mononucleotide

## CGCUGUCACGCAGGAUAUGCAUUGGAUUACAAUGCAGAAGGGCGAUUACAUGAGGAUCACCCAUGUGUCGACAGUGAAGAAGAG
[1]
  apparent Kd: 43 nM

## CGCUGUCAUGCAGGAUAUGCAUUGGAUUACAAUGCAGAAGGGCGAUUACAUGAGGAUCACCCAUGUGUAGACAGUGAACAAGAG
[2]
  apparent Kd: 124 nM
[1]
  apparent Kd: 11.4 nM

## CGCUGUCAUGCAGGAUAUGCAUUGGAUUACAAUGCAGAAGGGCGAUUACAUGAGGAUCACCCAUGUGUAGACAGUGAAGAAAAG
[2]
  apparent Kd: 145 nM
[1]
  apparent Kd: 13.8 nM

## CGGAGACAUGAGGAUCACCCAUGUGAGGAUAUGCAAGCCCGACUGAUCGUUAGCCUAUGUAGAAGGCACGGGUC
[3]
  apparent Kd: 21.3 nM
[4]
  apparent Kd: 20 nM

## CGGAGGUCAGGAUAUGCAUGGCGGGACUUGCGUCGUGGCGUGCAGAAGGGACAUGAGGAUCACCCAUGUGGAGA
[3]
  apparent Kd: 83.2 nM
[4]
  apparent Kd: 259 nM

## CGGAUGUGAGGAUAUACAUGAGGAUCACCCAUGUGUGCCAGCUAGAUGACUGGCACUUGUAGAAGGCACGUCUG
[3]
  apparent Kd: 11.3 nM
[4]
  apparent Kd: 21.7 nM

## CGGCGCUGUCGAGAGGAUAUGCGGUGAUGGACAUGAGGAUCACCCAUGUUAGCGAUAGCAUCACGGUAGAAGGCUCUUACGCCUG
[2]
  apparent Kd: 378 nM
[1]
  apparent Kd: 174 nM

## CGGGAUAGGAAGGGCGAAAGCCCACAUGAGGAUCACCCAUGUAGAAGGCGGGCCGCAACGCGGCCCGAGGAUAUACACUAUCCA
[3]
  apparent Kd: 6.63 nM
[4]
  apparent Kd: 12.7 nM

## CGGGCAUAUCGAGGAUAUAAGUCUAGGACAUGAGGAUCACCCAUGUAUGUCUUAGAAGGCGAUAUGCCCAGCCUGUUACAGGCA
[2]
  apparent Kd: 30 nM
[1]
  apparent Kd: 6.01 nM

## CGGGCGCCGAAGGGCGAAAGCCCACAUGAGGAUCACCCAUGUAGAAGGAGGGAAGAAACCAAAACCUAGGAUAUACAGGCGCCA
[3]
  apparent Kd: 8.43 nM
[4]
  apparent Kd: 10.5 nM

## CGGUAACAUGAGGAUCACCCAUGUGAGGAUAUCGUACGUUCGUCGAAAGACGAUCGUACGAGAAGGCAUGACCG
[3]
  apparent Kd: 47.5 nM
[4]
  apparent Kd: 22.2 nM

## CGGUCGAUAUCAGGAUAUCGUUUAAUUACAUGAGGAUCACCCAUGUUGACAAGGAAUAUAACUUGCGAGAAGGGAUUACGAUCG
[2]
  apparent Kd: 9.33 nM
[1]
  apparent Kd: 6.47 nM

## CGGUCUUGCAACUAUUUGUUUCACAUGAGGAUCACCCAUGUCAGAAGGAGGUGCGUCUAUUAGACCUAGGAUAUGACGUGUAAG
[3]
  apparent Kd: 15.5 nM
[4]
  apparent Kd: 26 nM

## CGGUGCUGAGGAUAUACAUGAGGAUCACCCAUGUGUGCCAGCUAGCUGACUGGCGCUUGUAGAAGGCAGUACUG
[3]
  apparent Kd: 12.1 nM
[4]
  apparent Kd: 24.4 nM

## CGUACCAUGUAGAAGGCAUAUCUCAAAGAGAUAUGAGGAUAUACAUGAGGAUCACCCAUGUAAAUGUACUCCAGGAAACUGGAA
[3]
  apparent Kd: 47.8 nM
[4]
  apparent Kd: 222 nM

## CGUACGUCAGGAUAUCUGAUGUCUAACUUCGGUUAGACAUCAGAGAAGGGACAUGAGGAUCACCCAUGUACGAG
[3]
  apparent Kd: 88.3 nM
[4]
  apparent Kd: 105 nM

## CGUAGGAUCCAGAAGGCAUGAAACAUGAGGAUCACCCAUGUGAAACACAUGAGGAUAUGGAUCCUACGAAAAGUGCGAAAGCAC
[2]
  apparent Kd: 4.32 nM
[1]
  apparent Kd: 4.48 nM

## CGUAGGAUGCAGAAGGCAUGAACAUGAGGAUCACCCAUGUUAAAAGACAUGAGGAUAUGCAUCCUACGAAAAGUGCGAAAGCAC
[2]
  apparent Kd: 5.15 nM
[1]
  apparent Kd: 4.54 nM

## CGUGCGUAUGUGAGGAUAUGCUGGUCCUUGGAUCGGCAGAAGGCACAUGAGGAUCACCCAUGUGGUGUCGUACU
[3]
  apparent Kd: 238 nM
[4]
  apparent Kd: 32.4 nM

## CGUGCGUCGACAGGAUAUACAGAUUGGCUCCGGUACAUGAGGAUCACCCAUGUAGAAGGGUCACGCACGGUUAGUUCGUUAUUA
[3]
  apparent Kd: 8.88 nM
[4]
  apparent Kd: 40.9 nM

## CGUGUACGAGGAUAUAGAUUGGAUGACAUGAGGAUCACCCAUGUGAUCGAUCUAUUUGGUUUAGAAGGUGUACAUG
[3]
  apparent Kd: 13.4 nM
[4]
  apparent Kd: 14.2 nM

## CGUUGAUUUAUUGGAUGAUAUGAUGAGGAUAUCAAUAUUUGUUACAUGAGGAUCACCCAUGUUAAUGAGAAGGCAUAAUUAACG
[2]
  apparent Kd: 8.49 nM
[1]
  apparent Kd: 7.96 nM

## CGUUGUUGCGCAGGAUAUGCAUUGGAUUACAAUGCAGAAGGGCGAUUACAUGAGGAUCACCCAUGUGUCGACAAUAAGGAAGAG
[2]
  apparent Kd: 35.9 nM
[1]
  apparent Kd: 34 nM

## CGUUUGUAAGGAUAUAGCCACAUUACGAAUAAGUAGUGUGGCUAGAAGGUACAUGAGGAUCACCCAUGUAUGGG
[3]
  apparent Kd: 157 nM
[4]
  apparent Kd: 192 nM

## CGUUUUUAUGUAGGAUAUGCUUGUGGUAAGAUAGCAGAAGGACAUGAGGAUCACCCAUGUUAAUGAUAGAGAUUUUAUGUUGCG
[3]
  apparent Kd: 37.9 nM
[4]
  apparent Kd: 50.2 nM

## CUAAAAGUCGAGGAUAUGCACCGGCUUUCUGACGCAGAAGGCGACACAUGAGGAUCACCCAUGUCGGUACGCGA
[3]
  apparent Kd: 13.7 nM
[4]
  apparent Kd: 15.8 nM

## CUAAAUCAUGUAGGAUAUGGAUGGCGAAGCUACCCAGAAGGACAUGAGGAUCACCCAUGUCAGAACGUCUGCGUUCAGACGUUG
[3]
  apparent Kd: 35.7 nM
[4]
  apparent Kd: 217 nM

## CUAAGACGAUGUCACGUUGUCGGGACAGAAGGCACGUACAUGAGGAUCACCCAUGUAAAACACAGUGAGGAUAUGUACCUGCGA
[2]
  apparent Kd: 30.8 nM
[1]
  apparent Kd: 8.1 nM

Reference: the EternaBench riboswitch data
